The record followed here is ChEMBL document CHEMBL1142380, “Synthesis, in vitro characterization, and radiolabeling of reboxetine analogs as potential PET radioligands for imaging the norepinephrine transporter” (Bioorg Med Chem, 2008).

Assay [1] is filed under the species Homo sapiens. Put plainly: Selectivity ratio of Ki for human DAT to Ki for human NET.
For assay [2], the target named is Sodium-dependent noradrenaline transporter (Homo sapiens, UniProt P23975). Briefly: Displacement of [3H]nisoxetine from human NET expressed in HEK293 cells. The class given is cell-based. An outline of the steps: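 Membranes from HEK-293 cells stably expressing hNET (grown in DMEM, 10% FBS, Geneticin), 30–70 µg protein per tube, with [3H]nisoxetine. Buffer: 53 mM Tris, 320 mM NaCl, 5.3 mM KCl, pH 7.4 at 4 °C. Incubated 4 h at 4 °C. Competitor tested at 12 concentrations, 10^-13 to 10^-5 M, in triplicate. Filtered on PEI-soaked GF/B filters. Ki given as geometric mean of ≥3 assays.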
Sodium-dependent noradrenaline transporter, sequence (P23975 whole entry): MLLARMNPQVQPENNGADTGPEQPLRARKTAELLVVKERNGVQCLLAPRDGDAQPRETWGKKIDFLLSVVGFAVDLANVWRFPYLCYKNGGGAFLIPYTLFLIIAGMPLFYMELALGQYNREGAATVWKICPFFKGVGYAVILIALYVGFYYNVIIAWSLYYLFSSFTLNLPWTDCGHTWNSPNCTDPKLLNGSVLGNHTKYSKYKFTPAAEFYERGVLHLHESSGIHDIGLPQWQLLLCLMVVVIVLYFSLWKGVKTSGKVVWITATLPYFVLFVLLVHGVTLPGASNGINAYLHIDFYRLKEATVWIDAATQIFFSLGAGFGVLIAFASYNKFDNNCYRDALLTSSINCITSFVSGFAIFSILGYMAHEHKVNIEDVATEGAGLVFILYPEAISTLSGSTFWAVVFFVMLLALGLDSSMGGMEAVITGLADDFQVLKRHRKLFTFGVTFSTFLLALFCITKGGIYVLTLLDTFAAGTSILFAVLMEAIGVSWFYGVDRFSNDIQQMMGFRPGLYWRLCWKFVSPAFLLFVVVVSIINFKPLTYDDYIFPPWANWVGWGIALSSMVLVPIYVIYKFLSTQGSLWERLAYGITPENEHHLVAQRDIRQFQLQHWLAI
(In general: Loss of bound radioactivity is the signal in a displacement assay; it reports binding, not function.)

The target of assay [3] is Sodium-dependent serotonin transporter (Homo sapiens, UniProt P31645). Briefly: Displacement of [3H]citalopram from human SERT expressed in HEK293 cells. The format is cell-based. A digest of the protocol:
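Membranes from HEK-293 cells stably expressing hSERT, 30–70 µg protein, with [3H]citalopram. Buffer: 53 mM Tris, 126 mM NaCl, 5.3 mM KCl, pH 7.9. Incubated 2 h at room temperature. Competitor tested at 12 concentrations, 10^-13 to 10^-5 M, in triplicate. Ended by cold-buffer vacuum filtration on 0.3% PEI-soaked GF/B filters. Ki given as geometric mean of ≥3 separate assays.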

The species named for assay [4] is Homo sapiens. Put plainly: Selectivity ratio of Ki for human SERT to Ki for human NET.
Assay [5] has as its target Sodium-dependent dopamine transporter (Homo sapiens, UniProt Q01959). Put plainly: Displacement of [125I]RTI-55 from human DAT expressed in HEK-293 cells.

Sodium-dependent dopamine transporter, sequence (Q01959 whole entry): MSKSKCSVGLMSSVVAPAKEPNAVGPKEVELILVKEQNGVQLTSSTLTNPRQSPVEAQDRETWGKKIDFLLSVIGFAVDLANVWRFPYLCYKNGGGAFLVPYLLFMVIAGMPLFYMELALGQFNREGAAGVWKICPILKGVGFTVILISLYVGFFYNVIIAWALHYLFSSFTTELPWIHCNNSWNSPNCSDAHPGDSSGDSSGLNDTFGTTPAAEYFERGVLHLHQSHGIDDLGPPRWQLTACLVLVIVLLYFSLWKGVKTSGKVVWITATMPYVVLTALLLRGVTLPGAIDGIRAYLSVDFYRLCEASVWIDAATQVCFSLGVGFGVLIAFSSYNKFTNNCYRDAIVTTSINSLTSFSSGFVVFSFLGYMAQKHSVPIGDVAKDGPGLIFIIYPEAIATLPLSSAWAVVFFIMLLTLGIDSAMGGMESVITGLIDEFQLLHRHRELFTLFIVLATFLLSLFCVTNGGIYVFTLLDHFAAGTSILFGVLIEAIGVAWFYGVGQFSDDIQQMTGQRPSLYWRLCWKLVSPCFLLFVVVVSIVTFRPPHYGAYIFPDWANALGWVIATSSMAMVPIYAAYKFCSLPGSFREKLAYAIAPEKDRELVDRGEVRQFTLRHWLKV
Sodium-dependent serotonin transporter, sequence (P31645 whole entry): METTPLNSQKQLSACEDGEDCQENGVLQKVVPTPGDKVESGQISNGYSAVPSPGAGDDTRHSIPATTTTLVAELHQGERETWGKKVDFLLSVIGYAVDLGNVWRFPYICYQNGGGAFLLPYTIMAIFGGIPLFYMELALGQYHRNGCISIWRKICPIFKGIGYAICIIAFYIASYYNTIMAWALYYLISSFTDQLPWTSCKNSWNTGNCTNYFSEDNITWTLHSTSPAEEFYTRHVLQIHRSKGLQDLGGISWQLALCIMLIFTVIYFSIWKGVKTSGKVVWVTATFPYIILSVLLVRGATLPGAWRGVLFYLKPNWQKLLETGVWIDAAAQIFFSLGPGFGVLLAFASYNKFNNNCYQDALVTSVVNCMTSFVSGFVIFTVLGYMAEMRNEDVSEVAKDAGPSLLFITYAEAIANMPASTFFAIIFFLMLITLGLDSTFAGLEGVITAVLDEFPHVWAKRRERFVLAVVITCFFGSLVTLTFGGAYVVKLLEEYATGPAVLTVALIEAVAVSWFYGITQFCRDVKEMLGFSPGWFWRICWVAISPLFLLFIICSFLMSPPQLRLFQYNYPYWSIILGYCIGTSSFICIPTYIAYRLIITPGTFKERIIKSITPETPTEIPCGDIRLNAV

By Ki is commonly meant a dissociation constant, usually derived from enzyme kinetics or from competition with a known ligand. A low value points to tighter binding. Regarding `COc1ccccc1O[C@@H](c1ccccc1)[C@@H]1CNCCO1`, the Ratio Ki in assay [1] is above 10000; in assay [4] it was 195. Further, the Ki is 0.95 nM in assay [2], 185 nM in assay [3] and above 10000 nM in assay [5].

`COC(=O)c1ccccc1O[C@@H](c1ccccc1)[C@@H]1CNCCO1`: the Ratio Ki in assay [1] is above 2000; in assay [4], 465. The Ki in assay [2] was 1.32 nM; in assay [3] it was 614 nM; in assay [5], above 3000 nM.

With `FCCCOc1ccccc1S[C@@H](c1ccccc1)[C@@H]1CNCCO1`, the Ratio Ki in assay [1] is above 7000; in assay [4] it was 100. For the same compound, the Ki was 1.21 nM in assay [2], 121 nM in assay [3] and above 9000 nM in assay [5].

Take `COC(=O)c1ccccc1S[C@@H](c1ccccc1)[C@@H]1CNCCO1`: the Ratio Ki was above 20000 in assay [1] and 369 in assay [4]. The Ki in assay [2] was 1.35 nM; in assay [3], 498 nM; in assay [5], above 30000 nM.

As for `FCCOc1ccccc1S[C@@H](c1ccccc1)[C@@H]1CNCCO1`, the Ratio Ki is above 10000 in assay [1] and 733 in assay [4]. The Ki in assay [2] is 1 nM; in assay [3], 733 nM; in assay [5], above 10000 nM.

With `COc1ccccc1S[C@@H](c1ccccc1)[C@@H]1CNCCO1`, the Ratio Ki in assay [1] is above 4000; in assay [4], 13. The Ki in assay [2] was 0.76 nM; in assay [3], 9.69 nM; in assay [5], above 4000 nM.

Consider `CSc1ccccc1O[C@@H](c1ccccc1)[C@@H]1CNCCO1`, for which the Ratio Ki was above 3000 in assay [1] and 44 in assay [4]. Further, the Ki in assay [2] is 2.06 nM; in assay [3], 90.9 nM; in assay [5], above 6000 nM.
